pIC50: −log10 of the molar value. Like-named read-outs stand apart in the source and are kept apart here. A value given as a limit tells only on which side of the number the result lay.

Type in all cases: cell-based, human
One series has as its system MCF7. Briefly: MTT assay, cytotoxicity. Particulars: read-out: IC50 MCF7. The essentials:
(§1)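 Cells in medium with 10% FBS, streptomycin and penicillin; 5000 cells per well. After 12 h, test compounds added at 0.1–40 μM, with 0.1% DMSO as vehicle, for 48 h. Then serum-free medium and MTT (5 mg mL−1) at 4:1 for 4 h at 37 °C. Formazan dissolved in DMSO, absorbance at 570 nm, normalized to DMSO control. IC50 from sigmoidal variable-slope nonlinear regression.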
Background: Formazan colour is commonly taken as a measure of viable cells.

The next series concerns C4-2. Briefly: MTT assay, cytotoxicity.
In a further series the test system is 22Rv1. The series is described as follows: MTT assay, cytotoxicity. Particulars: read-out: IC50 22Rv1. Summed up: as §1
A further series deals with PC3. The series is described as follows: MTT assay, cytotoxicity. Particulars: read-out: IC50 PC3. The essentials:
as §1

A further series deals with HEK293. The series is described as follows: MTT assay, cytotoxicity to normal cells. Particulars: read-out: IC50 HEK293. The essentials: as §1
The test system of series [1] is prostate, breast, epithelial cancer cells. Briefly: MTT assay, all tested cancer cell lines together. Summed up: as §1
In a further series the test system is MIAPACA. Briefly: MTT assay, cytotoxicity. Particulars: read-out: IC50 MIAPACA, 48 h treatment, 0.1-40 μM. Summed up:
as §1

[2] abbreviates: Homo sapiens, C4-2, 48 h, read-out: IC50 C4-2, MTT, 48 h treatment, 0.1-40 μM.
Where [3] appears, read: read-out: IC50 C4-2, MTT, 48 h treatment, 0.1-40 μM.
The mark [4] stands for this setting: normal human kidney cells, MTT, 48 h.

What is called pIC50 is the negative decadic logarithm of the IC50, by convention in mol/L. `N#CC(=Cc1cn(Cc2ccc(Cl)cc2)c2ccccc12)C(=O)c1c[nH]c2ccccc12` [21b, 3-(1-(4-Chlorobenzyl)-1H-indol-3-yl)-2-(1H-indole-3-carbonyl)acrylonitrile]: the pIC50 in the series with MCF7 (Homo sapiens, MCF7, 48 h) was 5.16; in the series with C4-2 (setting [2]), 4.87; in the series on 22Rv1 (Homo sapiens, 22Rv1, 48 h), 4.67; in the series with PC3 (Homo sapiens, PC-3, 48 h), 4.97; with HEK293 (Homo sapiens, HEK293, 48 h), 4.40. The “cytotoxicity against the tested cancer cells, in words (SAR)” value (from here on “cytotoxicity”) in series [1] is “moderate activity”.

For `COc1cc2[nH]cc(C(=O)C(C#N)=Cc3cn(C)c4ccccc34)c2cc1OC` [21n, 2-(5,6-Dimethoxy-1H-indole-3-carbonyl)-3-(1-methyl-1H-indol-3-yl)acrylonitrile], the pIC50 with MCF7 (Homo sapiens, MCF7, 48 h) is 5.25; in the series with C4-2 (setting [2]), 5.99; in the series with 22Rv1 (Homo sapiens, 22Rv1, 48 h) it was 4.69; with PC3 (Homo sapiens, PC-3, 48 h), 5.15; with HEK293 (Homo sapiens, HEK293, 48 h), under 4.40. Besides, the “cytotoxicity” value in series [1] is given as “improved the selectivity against prostate cancer cell lines”.

For `CCOc1ccc2[nH]cc(C(=O)C(C#N)=Cc3cn(CC)c4ccccc34)c2c1` [21i, 2-(5-Ethoxy-1H-indole-3-carbonyl)-3-(1-ethyl-1H-indol-3-yl)acrylonitrile], the pIC50 in the series on MCF7 (Homo sapiens, MCF7, 48 h) is 5.13; in the series on C4-2 (setting [2]), 5.66; with 22Rv1 (Homo sapiens, 22Rv1, 48 h), 5.05; in the series on PC3 (Homo sapiens, PC-3, 48 h) it was 5.58; in the series with HEK293 (Homo sapiens, HEK293, 48 h) it was under 4.40. The “cytotoxicity” value in series [1] is on record as “significantly enhanced cytotoxicity”.

As for `COc1cc2[nH]cc(C(=O)C(C#N)=Cc3cn(Cc4ccc(Cl)cc4)c4ccccc34)c2cc1OC` [21p, 3-(1-(4-Chlorobenzyl)-1H-indol-3-yl)-2-(5,6-dimethoxy-1H-indole-3-carbonyl)-acrylonitrile], the pIC50 in the series on MCF7 (Homo sapiens, MCF7, 48 h) was under 4.40; in the series on C4-2 (setting [2]), 4.51; in the series on 22Rv1 (Homo sapiens, 22Rv1, 48 h), under 4.40; in the series on PC3 (Homo sapiens, PC-3, 48 h), under 4.40; in the series with HEK293 (Homo sapiens, HEK293, 48 h) it was under 4.40. Also, the “cytotoxicity” value in series [1] is listed as “detrimental for the activity”.

In the case of `COc1ccc2c(C(=O)C(C#N)=Cc3cn(C)c4ccccc34)c[nH]c2c1` [21e, 2-(6-Methoxy-1H-indole-3-carbonyl)-3-(1-methyl-1H-indol-3-yl)acrylonitrile], the pIC50 is 4.90 in the series on MCF7 (Homo sapiens, MCF7, 48 h); 4.80 in the series with C4-2 (setting [2]); 4.55 in the series with 22Rv1 (Homo sapiens, 22Rv1, 48 h); 5.12 with PC3 (Homo sapiens, PC-3, 48 h); under 4.40 with HEK293 (Homo sapiens, HEK293, 48 h). The “cytotoxicity” value in series [1] was “reduced activity”.

Consider `CCn1cc(C=C(C#N)C(=O)c2c[nH]c3cc(OC)ccc23)c2ccccc21` [21f, 3-(1-Ethyl-1H-indol-3-yl)-2-(6-methoxy-1H-indole-3-carbonyl)acrylonitrile], for which the pIC50 with MCF7 (Homo sapiens, MCF7, 48 h) is 4.43; with C4-2 (setting [2]), 4.90; in the series with 22Rv1 (Homo sapiens, 22Rv1, 48 h), under 4.40; in the series with PC3 (Homo sapiens, PC-3, 48 h), 4.62; in the series with HEK293 (Homo sapiens, HEK293, 48 h), 4.40. For the same compound, the “cytotoxicity” value in series [1] is given as “reduced activity”.

With `CCOc1ccc2[nH]cc(C(=O)C(C#N)=Cc3cn(C)c4ccccc34)c2c1` [21h, 2-(5-Ethoxy-1H-indole-3-carbonyl)-3-(1-methyl-1H-indol-3-yl)acrylonitrile], the pIC50 in the series on MCF7 (Homo sapiens, MCF7, 48 h) is 4.78; with C4-2 (setting [2]) it was 5.00; in the series with 22Rv1 (Homo sapiens, 22Rv1, 48 h), 5.28; in the series with PC3 (Homo sapiens, PC-3, 48 h) it was 4.56; in the series on HEK293 (Homo sapiens, HEK293, 48 h), 4.40. In series [1], the “cytotoxicity” value is “significantly enhanced cytotoxicity”.

For `CCn1cc(C=C(C#N)C(=O)c2c[nH]c3cc(OC)c(OC)cc23)c2ccccc21` [21o, 2-(5,6-Dimethoxy-1H-indole-3-carbonyl)-3-(1-ethyl-1H-indol-3-yl)acrylonitrile], the pIC50 in the series with MCF7 (Homo sapiens, MCF7, 48 h) was 4.50; in the series with C4-2 (setting [2]), 5.23; in the series with 22Rv1 (Homo sapiens, 22Rv1, 48 h) it was 4.59; in the series with PC3 (Homo sapiens, PC-3, 48 h), 4.72; with HEK293 (Homo sapiens, HEK293, 48 h) it was under 4.40. For the same compound, the “cytotoxicity” value in series [1] is recorded as “improved the selectivity against prostate cancer cell lines”.

As to “2-(5-Isopropoxy-1H-indole-3-carbonyl)-3-(1-methyl-1H-indol-3-yl)acrylonitrile [21m]”, the pIC50 in the series with MCF7 (MTT, 48 h treatment, 0.1-40 μM) is 5.53; in the series on C4-2 (setting [3]), 4.75; with 22Rv1 (MTT, 48 h treatment, 0.1-40 μM), 4.79; with MIAPACA it was 5.80; with PC3 (MTT, 48 h treatment, 0.1-40 μM) it was 4.93; with HEK293 (setting [4]) it was under 4.40.

On to `COc1ccc(C=C(C#N)C(=O)c2c[nH]c3ccccc23)cc1OC` [21r, 3-(3,4-Dimethoxyphenyl)-2-(1H-indole-3-carbonyl)acrylonitrile], for which the pIC50 in the series with MCF7 (Homo sapiens, MCF7, 48 h) is under 4.40; in the series with C4-2 (setting [2]), under 4.40; with 22Rv1 (Homo sapiens, 22Rv1, 48 h) it was 4.47; with PC3 (Homo sapiens, PC-3, 48 h), 4.60; with HEK293 (Homo sapiens, HEK293, 48 h) it was 4.51. In addition, the “cytotoxicity” value in series [1] is “detrimental for the activity”.

Turning to “3-(1-Ethyl-1H-indol-3-yl)-2-(5-isopropoxy-1H-indole-3-carbonyl)acrylonitrile [21l]”, the pIC50 is 5.10 in the series on MCF7 (MTT, 48 h treatment, 0.1-40 μM); 4.58 in the series with C4-2 (setting [3]); 5.60 with 22Rv1 (MTT, 48 h treatment, 0.1-40 μM); 4.42 with MIAPACA; 5.34 in the series on PC3 (MTT, 48 h treatment, 0.1-40 μM); 4.42 with HEK293 (setting [4]).

Regarding `COc1ccc(C=C(C#N)C(=O)c2c[nH]c3ccccc23)cc1` [21q, 2-(1H-Indole-3-carbonyl)-3-(4-methoxyphenyl)acrylonitrile], the pIC50 in the series on MCF7 (Homo sapiens, MCF7, 48 h) is 4.60; in the series on C4-2 (setting [2]), under 4.40; in the series with 22Rv1 (Homo sapiens, 22Rv1, 48 h), 4.55; in the series on PC3 (Homo sapiens, PC-3, 48 h), 4.43; with HEK293 (Homo sapiens, HEK293, 48 h) it was under 4.40. Besides, the “cytotoxicity” value in series [1] is recorded as “detrimental for the activity”.

Turning to `CCCOc1ccc2[nH]cc(C(=O)C(C#N)=Cc3cn(C)c4ccccc34)c2c1` [21k, 3-(1-Methyl-1H-indol-3-yl)-2-(5-propoxy-1H-indole-3-carbonyl)acrylonitrile], the negative logarithm of the IC50 (pIC50) was 4.73 in the series on MCF7 (Homo sapiens, MCF7, 48 h); 4.86 with C4-2 (setting [2]); 4.55 in the series on 22Rv1 (Homo sapiens, 22Rv1, 48 h); 4.79 in the series with PC3 (Homo sapiens, PC-3, 48 h); 4.40 in the series on HEK293 (Homo sapiens, HEK293, 48 h).

As for `COc1ccc2[nH]cc(C(=O)C(C#N)=Cc3cn(C)c4ccccc34)c2c1` [21c, 2-(5-Methoxy-1H-indole-3-carbonyl)-3-(1-methyl-1H-indol-3-yl)acrylonitrile], the pIC50 in the series on MCF7 (Homo sapiens, MCF7, 48 h) is 4.60; in the series on C4-2 (setting [2]), 5.12; with 22Rv1 (Homo sapiens, 22Rv1, 48 h) it was 5.91; in the series on PC3 (Homo sapiens, PC-3, 48 h), 4.81; with HEK293 (Homo sapiens, HEK293, 48 h) it was under 4.40.

Regarding `CCn1cc(C=C(C#N)C(=O)c2c[nH]c3ccc(OC)cc23)c2ccccc21` [21d, 3-(1-Ethyl-1H-indol-3-yl)-2-(5-methoxy-1H-indole-3-carbonyl)acrylonitrile], the negative-log IC50 (pIC50) was 4.96 with MCF7 (Homo sapiens, MCF7, 48 h); 5.10 in the series on C4-2 (setting [2]); 4.60 in the series on 22Rv1 (Homo sapiens, 22Rv1, 48 h); under 4.40 in the series on PC3 (Homo sapiens, PC-3, 48 h); 4.41 in the series on HEK293 (Homo sapiens, HEK293, 48 h).

For the compound `COc1ccc2c(C(=O)C(C#N)=Cc3cn(Cc4ccc(Cl)cc4)c4ccccc34)c[nH]c2c1` [21g, 3-(1-(4-Chlorobenzyl)-1H-indol-3-yl)-2-(6-methoxy-1H-indole-3-carbonyl)acrylonitrile], the pIC50 in the series on MCF7 (Homo sapiens, MCF7, 48 h) is 4.98; with C4-2 (setting [2]), 4.88; in the series with 22Rv1 (Homo sapiens, 22Rv1, 48 h), 4.47; in the series on PC3 (Homo sapiens, PC-3, 48 h) it was 4.84; with HEK293 (Homo sapiens, HEK293, 48 h) it was under 4.40. Besides, in series [1], the “cytotoxicity” value is reported as “reduced activity”.

With `CCn1cc(/C=C(\C#N)C(=O)c2c[nH]c3ccccc23)c2ccccc21` [21a, (E)-3-(1-Ethyl-1H-indol-3-yl)-2-(1H-indole-3-carbonyl)acrylonitrile], the pIC50 is 4.99 with MCF7 (Homo sapiens, MCF7, 48 h); 5.41 in the series with C4-2 (setting [2]); under 4.40 in the series on 22Rv1 (Homo sapiens, 22Rv1, 48 h); 4.89 in the series on PC3 (Homo sapiens, PC-3, 48 h); under 4.40 in the series on HEK293 (Homo sapiens, HEK293, 48 h).

(Values after article PMC11809490 (RSC Advances, 2025).)
